In ChEMBL document CHEMBL4190374, “Structure-Function Evaluation of Imidazopyridine Derivatives Selective for δ-Subunit-Containing γ-Aminobutyric Acid Type A (GABAA) Receptors” (J Med Chem, 2018):

Tests used:
[1] = molecular target: Gamma-aminobutyric acid receptor subunit alpha-4/beta-3/gamma-2 (Rattus norvegicus, UniProt P18508+P28471+P63079); test: Displacement of [3H]EBOB from rat GABA-A receptor alpha4beta3gamma2 expressed in HEK293 cell membranes after 90 mins by liquid scintillation counting analysis
Outline: (§1)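 Crude membranes from HEK 293 cells transiently Ca-phosphate-transfected with rat subunit cDNAs, harvested at 48 h. Membranes (150-200 µg protein) incubated with 3 nM [3H]EBOB in 50 mM Tris/citrate pH 7.3 plus 0.2 M NaCl. Compound up to 10 µM, final DMSO 0.1%, no GABA, 90 min at 21 °C. Bound radioligand collected by GF/C filtration and counted by scintillation.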

[2] = molecular target: Gamma-aminobutyric acid receptor subunit alpha-6/beta-3 (Rattus norvegicus, UniProt P30191+P63079); test: Displacement of [3H]EBOB from rat GABA-A receptor alpha6beta3 expressed in HEK293 cell membranes after 90 mins by liquid scintillation counting analysis; outline: as §1
[3] = molecular target: GABA A receptor alpha-6/beta-2/gamma-2 (Rattus norvegicus, UniProt P18508+P30191+P63138); test: Displacement of [3H]EBOB from rat GABA-A receptor alpha6beta2gamma2 expressed in HEK293 cell membranes after 90 mins by liquid scintillation counting analysis; outline: as §1
[4] = molecular target: Gamma-aminobutyric acid receptor subunit alpha-1/beta-3/delta (Rattus norvegicus) (UniProt P18506+P62813+P63079); test: Displacement of [3H]EBOB from rat GABA-A receptor alpha1beta3delta expressed in HEK293 cell membranes at 10 uM after 90 mins by liquid scintillation counting analysis relative to control; outline: as §1
[5] = molecular target: T1, Gamma-aminobutyric acid receptor subunit alpha-4/beta-3 (Rattus norvegicus) (UniProt P28471+P63079); test: Displacement of [3H]EBOB from rat GABA-A receptor alpha4beta3 expressed in HEK293 cell membranes up to 10 uM after 90 mins by liquid scintillation counting analysis relative to control; outline: as §1
[6] = molecular target: T2, Gamma-aminobutyric acid receptor subunit alpha-6/beta-3 (Rattus norvegicus) (UniProt P30191+P63079); test: Displacement of [3H]EBOB from rat GABA-A receptor alpha6beta3 expressed in HEK293 cell membranes up to 10 uM after 90 mins by liquid scintillation counting analysis relative to control; outline: as §1
[7] = molecular target: Gamma-aminobutyric acid receptor subunit alpha-6/beta-2/delta (Rattus norvegicus) (UniProt P18506+P30191+P63138); test: Displacement of [3H]EBOB from rat GABA-A receptor alpha6beta2delta expressed in HEK293 cell membranes up to 10 uM after 90 mins by liquid scintillation counting analysis relative to control; outline: as §1
[8] = species on record: Rattus norvegicus; test: Selectivity ratio of IC50 for rat GABA-A receptor alpha4beta3 expressed in HEK293 cells to IC50 for rat GABA-A receptor alpha4beta3delta expressed in HEK293 cells; type: cell-based
[9] = species on record: Rattus norvegicus; test: Selectivity ratio of IC50 for rat GABA-A receptor alpha6beta2 expressed in HEK293 cells to IC50 for rat GABA-A receptor alpha6beta2delta expressed in HEK293 cells; type: cell-based
[10] = species on record: Rattus norvegicus; test: Selectivity ratio of IC50 for rat GABA-A receptor alpha6beta2gamma2 expressed in HEK293 cells to IC50 for rat GABA-A receptor alpha6beta2delta expressed in HEK293 cells; type: cell-based
[11] = species on record: Rattus norvegicus; test: Selectivity ratio of IC50 for rat GABA-A receptor alpha6beta3 expressed in HEK293 cells to IC50 for rat GABA-A receptor alpha6beta3delta expressed in HEK293 cells; type: cell-based
[12] = molecular target: Gamma-aminobutyric acid receptor subunit alpha-1/beta-3/delta (Rattus norvegicus, UniProt P18506+P62813+P63079); test: Modulation of rat […] GABA-A receptor alpha1beta3delta expressed in HEK293 cells in presence of GABA by patch-clamp assay; type: cell-based
Outline: (§2)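 Rat GABA-A subunits were transiently co-transfected with eGFP into HEK293 cells on coverslips. Fluorescent cells were recorded by whole-cell patch clamp 48 h later; bath pH 7.4, KCl/KOH pipette pH 7.2. Compound was applied at increasing concentrations up to 10 µM with the receptor-specific GABA EC20. Peak currents were fitted logistically for EC50, Hill and % modulation, as mean ± S.E.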

[13] = molecular target: T1, Gamma-aminobutyric acid receptor subunit alpha-4/beta-3 (Rattus norvegicus); test: Modulation of rat […] GABA-A receptor alpha4beta3 expressed in HEK293 cells up to 10 uM in presence of GABA by patch-clamp assay relative to control; type: cell-based; outline: as §2
[14] = molecular target: T2, Gamma-aminobutyric acid receptor subunit alpha-6/beta-3 (Rattus norvegicus); test: Modulation of rat […] GABA-A receptor alpha6beta3 expressed in HEK293 cells up to 10 uM in presence of GABA by patch-clamp assay relative to control; type: cell-based; outline: as §2
[15] = molecular target: Gamma-aminobutyric acid receptor subunit alpha-1/beta-3/gamma-2 (Rattus norvegicus) (UniProt P18508+P62813+P63079); test: Agonist activity at rat […] GABA-A receptor alpha1beta3gamma2 expressed in HEK293 cells assessed as ratio of I0 to GABA Imax at 10 uM in absence of GABA by patch-clamp assay; type: cell-based
Outline: (§3)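 Whole-cell patch clamp on single fluorescent HEK 293 cells 48 h after transient co-transfection with rat subunit cDNAs plus eGFP. Extracellular solution 135 mM NaCl, 5.3 mM KCl, 2 mM CaCl2, 2 mM MgSO4, 10 mM HEPES pH 7.4, perfused 3 mL/min. Compound at 10 µM without GABA. Current expressed relative to 1 mM GABA at the same receptor (I0/Imax GABA), mean ± S.D. of n experiments.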

[16] = molecular target: T2, Gamma-aminobutyric acid receptor subunit alpha-6/beta-3 (Rattus norvegicus); test: Agonist activity at rat […] GABA-A receptor alpha6beta3 expressed in HEK293 cells assessed as ratio of I0 to GABA Imax at 10 uM in absence of GABA by patch-clamp assay; type: cell-based; outline: as §3
[17] = molecular target: T3, Gamma-aminobutyric acid receptor subunit alpha-6/beta-3/delta (Rattus norvegicus) (UniProt P18506+P30191+P63079); test: Agonist activity at rat […] GABA-A receptor alpha6beta3delta expressed in HEK293 cells assessed as ratio of I0 to GABA Imax at 10 uM in absence of GABA by patch-clamp assay; type: cell-based; outline: as §3
[18] = molecular target: T3, Gamma-aminobutyric acid receptor subunit alpha-6/beta-3/delta (Rattus norvegicus); test: (§4) Displacement of [3H]EBOB from rat GABA-A receptor alpha6beta3delta expressed in HEK293 cell membranes after 90 mins in presence of GABA by liquid scintillation counting analysis
[19] = molecular target: Gamma-aminobutyric acid receptor subunit alpha-6/beta-3/delta (Rattus norvegicus, UniProt P18506+P30191+P63079); test: as §4
[20] = species on record: Rattus norvegicus; test: Selectivity ratio of IC50 for rat GABA-A receptor alpha6beta3delta expressed in HEK293 cells to IC50 for rat GABA-A receptor alpha6beta2delta expressed in HEK293 cells; type: cell-based
[21] = molecular target: T3, Gamma-aminobutyric acid receptor subunit alpha-6/beta-3/delta (Rattus norvegicus); test: Displacement of [3H]EBOB from rat GABA-A receptor alpha6beta3delta expressed in HEK293 cell membranes up to 10 uM after 90 mins by liquid scintillation counting analysis relative to control; outline: as §1
[22] = tested on: GABA-A receptor alpha6beta3delta (++); test: Modulation of rat eGFP-fused GABA-A receptor alpha6beta3delta expressed in HEK293 cells up to 10 uM in presence of GABA by patch-clamp assay relative to control

Chain of GABA A receptor alpha-6/beta-2/gamma-2 (P18508 whole entry): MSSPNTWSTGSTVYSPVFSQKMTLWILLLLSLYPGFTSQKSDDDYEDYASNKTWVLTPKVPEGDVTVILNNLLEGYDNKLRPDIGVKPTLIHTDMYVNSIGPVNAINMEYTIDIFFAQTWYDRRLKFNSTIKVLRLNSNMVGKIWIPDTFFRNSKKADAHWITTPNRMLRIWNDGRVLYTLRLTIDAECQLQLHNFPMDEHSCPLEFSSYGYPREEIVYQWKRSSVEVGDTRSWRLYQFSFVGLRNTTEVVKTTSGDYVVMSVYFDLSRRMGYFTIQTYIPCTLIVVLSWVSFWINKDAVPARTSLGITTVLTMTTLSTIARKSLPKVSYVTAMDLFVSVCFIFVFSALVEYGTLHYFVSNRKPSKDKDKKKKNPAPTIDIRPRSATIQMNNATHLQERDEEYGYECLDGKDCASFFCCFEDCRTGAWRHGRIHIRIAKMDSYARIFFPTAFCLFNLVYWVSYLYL
Chain of GABA A receptor alpha-6/beta-2/gamma-2 (P30191 whole entry): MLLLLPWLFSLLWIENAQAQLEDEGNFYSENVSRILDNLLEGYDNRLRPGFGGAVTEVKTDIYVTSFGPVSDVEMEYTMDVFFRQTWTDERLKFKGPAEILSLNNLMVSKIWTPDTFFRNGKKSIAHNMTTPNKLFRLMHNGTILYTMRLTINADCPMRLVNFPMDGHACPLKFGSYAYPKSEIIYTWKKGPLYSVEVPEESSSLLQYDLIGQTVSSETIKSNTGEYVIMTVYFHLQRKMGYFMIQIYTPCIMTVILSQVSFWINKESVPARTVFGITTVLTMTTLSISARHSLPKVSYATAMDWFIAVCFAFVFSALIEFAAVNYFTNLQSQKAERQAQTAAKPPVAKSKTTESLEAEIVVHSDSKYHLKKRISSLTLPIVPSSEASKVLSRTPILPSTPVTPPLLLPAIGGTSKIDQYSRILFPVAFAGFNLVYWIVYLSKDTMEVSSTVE
Chain of GABA A receptor alpha-6/beta-2/gamma-2 (P63138 whole entry): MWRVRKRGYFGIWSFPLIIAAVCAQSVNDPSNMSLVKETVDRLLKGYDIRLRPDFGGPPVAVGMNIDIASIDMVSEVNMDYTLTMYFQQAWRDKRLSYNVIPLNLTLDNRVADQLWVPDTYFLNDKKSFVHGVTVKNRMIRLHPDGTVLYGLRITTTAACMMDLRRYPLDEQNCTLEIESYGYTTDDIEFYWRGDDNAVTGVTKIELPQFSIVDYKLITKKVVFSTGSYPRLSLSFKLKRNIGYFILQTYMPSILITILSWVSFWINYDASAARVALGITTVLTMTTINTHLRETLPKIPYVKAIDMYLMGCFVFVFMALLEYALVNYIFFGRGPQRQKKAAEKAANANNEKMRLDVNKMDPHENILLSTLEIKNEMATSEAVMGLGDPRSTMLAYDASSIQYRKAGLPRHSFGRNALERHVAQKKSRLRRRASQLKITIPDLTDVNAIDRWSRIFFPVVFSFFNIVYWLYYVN
Chain of Gamma-aminobutyric acid receptor subunit alpha-4/beta-3/gamma-2 (P18508 whole entry): as the sequence (P18508 whole entry) above
Chain of Gamma-aminobutyric acid receptor subunit alpha-4/beta-3/gamma-2 (P28471 whole entry): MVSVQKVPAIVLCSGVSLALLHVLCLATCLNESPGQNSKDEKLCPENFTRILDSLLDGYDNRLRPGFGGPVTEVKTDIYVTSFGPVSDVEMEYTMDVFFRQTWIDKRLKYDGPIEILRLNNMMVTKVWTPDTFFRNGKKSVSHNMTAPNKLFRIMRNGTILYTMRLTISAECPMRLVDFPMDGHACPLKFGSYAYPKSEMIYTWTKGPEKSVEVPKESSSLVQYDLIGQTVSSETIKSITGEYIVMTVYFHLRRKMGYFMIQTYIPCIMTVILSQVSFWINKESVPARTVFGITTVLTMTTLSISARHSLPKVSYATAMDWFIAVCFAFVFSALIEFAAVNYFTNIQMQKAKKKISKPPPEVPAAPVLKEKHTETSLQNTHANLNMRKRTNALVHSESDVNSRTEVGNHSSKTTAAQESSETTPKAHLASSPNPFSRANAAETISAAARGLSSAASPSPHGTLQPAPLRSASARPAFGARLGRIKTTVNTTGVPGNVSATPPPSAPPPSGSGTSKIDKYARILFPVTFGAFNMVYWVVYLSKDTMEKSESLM
Chain of Gamma-aminobutyric acid receptor subunit alpha-4/beta-3/gamma-2 (P63079 whole entry): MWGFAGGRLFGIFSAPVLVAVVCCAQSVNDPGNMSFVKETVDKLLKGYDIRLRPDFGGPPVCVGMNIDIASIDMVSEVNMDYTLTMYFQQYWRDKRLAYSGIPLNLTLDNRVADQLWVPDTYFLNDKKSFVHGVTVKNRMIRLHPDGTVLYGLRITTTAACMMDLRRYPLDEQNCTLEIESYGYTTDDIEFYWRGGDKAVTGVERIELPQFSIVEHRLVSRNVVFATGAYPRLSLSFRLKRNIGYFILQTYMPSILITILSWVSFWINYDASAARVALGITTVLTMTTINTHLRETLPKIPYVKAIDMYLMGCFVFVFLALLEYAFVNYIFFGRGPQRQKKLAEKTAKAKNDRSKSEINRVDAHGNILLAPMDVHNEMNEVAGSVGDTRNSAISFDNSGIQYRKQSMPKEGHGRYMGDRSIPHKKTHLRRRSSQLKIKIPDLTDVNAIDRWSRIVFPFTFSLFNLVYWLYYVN
Chain of Gamma-aminobutyric acid receptor subunit alpha-1/beta-3/delta (P18506 whole entry): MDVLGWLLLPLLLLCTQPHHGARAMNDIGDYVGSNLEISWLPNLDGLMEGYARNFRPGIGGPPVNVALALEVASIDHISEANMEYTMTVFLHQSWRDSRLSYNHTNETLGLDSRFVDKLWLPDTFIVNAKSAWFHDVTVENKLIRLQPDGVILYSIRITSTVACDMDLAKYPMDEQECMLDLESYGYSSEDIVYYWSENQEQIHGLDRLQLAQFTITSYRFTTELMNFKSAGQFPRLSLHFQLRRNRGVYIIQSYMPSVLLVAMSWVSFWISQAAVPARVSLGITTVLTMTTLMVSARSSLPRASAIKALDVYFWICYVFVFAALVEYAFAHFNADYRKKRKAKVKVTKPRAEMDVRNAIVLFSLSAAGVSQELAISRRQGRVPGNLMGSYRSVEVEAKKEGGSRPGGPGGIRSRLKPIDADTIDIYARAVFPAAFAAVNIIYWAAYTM
Chain of Gamma-aminobutyric acid receptor subunit alpha-1/beta-3/delta (P62813 whole entry): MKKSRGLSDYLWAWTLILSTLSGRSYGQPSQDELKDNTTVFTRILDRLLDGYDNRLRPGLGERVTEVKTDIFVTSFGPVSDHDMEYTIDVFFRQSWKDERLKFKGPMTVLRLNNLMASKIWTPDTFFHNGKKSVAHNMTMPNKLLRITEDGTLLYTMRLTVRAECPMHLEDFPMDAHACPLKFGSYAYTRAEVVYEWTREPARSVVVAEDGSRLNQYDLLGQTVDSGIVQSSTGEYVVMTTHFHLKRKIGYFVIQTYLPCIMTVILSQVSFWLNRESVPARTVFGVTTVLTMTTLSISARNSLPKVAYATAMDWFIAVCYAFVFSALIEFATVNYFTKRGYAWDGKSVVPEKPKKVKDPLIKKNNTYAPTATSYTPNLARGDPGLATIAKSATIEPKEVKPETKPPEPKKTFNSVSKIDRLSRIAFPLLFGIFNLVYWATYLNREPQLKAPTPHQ
Chain of Gamma-aminobutyric acid receptor subunit alpha-1/beta-3/delta (P63079 whole entry): as the sequence (P63079 whole entry) above
Chain of Gamma-aminobutyric acid receptor subunit alpha-6/beta-3/delta (P18506 whole entry): as the sequence (P18506 whole entry) above
Chain of Gamma-aminobutyric acid receptor subunit alpha-6/beta-3/delta (P30191 whole entry): as the sequence (P30191 whole entry) above
Chain of Gamma-aminobutyric acid receptor subunit alpha-6/beta-3/delta (P63079 whole entry): as the sequence (P63079 whole entry) above
Chain of Gamma-aminobutyric acid receptor subunit alpha-6/beta-3 (P30191 whole entry): as the sequence (P30191 whole entry) above
Chain of Gamma-aminobutyric acid receptor subunit alpha-6/beta-3 (P63079 whole entry): as the sequence (P63079 whole entry) above

O=C(Nc1c(-c2cccs2)nc2c(Br)cc(Br)cn12)c1ccc(Cl)cc1 showed an IC50 [1] of 3290 nM, an IC50 [2] of 790 nM and an IC50 [3] of 1130 nM. The Imax [4] was 18%, the Imax [5] was 80% and the Imax [6] was 90%. The Imax [7] was 82%, the Ratio IC50 [8] was 4 and the Ratio IC50 [9] was 4. The Ratio IC50 [10] was 7, the Ratio IC50 [11] was 2.5 and the EC50 [12] was 100 nM. For the same compound, the Activity [13] was 168%, the Activity [14] was 1140% and the Ratio [15] was 0.058. It also gave a Ratio [16] of 1.48, a Ratio [17] of 1.04 and an Imax [18] of 88%. The IC50 [19] was 370 nM, the Ratio IC50 [20] was 2 and the Imax [21] was 84%. It also gave an Activity [22] of 802%.
